From paper PMC8266253 (Journal of Enzyme Inhibition and Medicinal Chemistry, 2021) come the findings set out here.

For one assay, the target named is T1, AKR1C2 (Homo sapiens, UniProt P52895).
T1 sequence (P52895 1-323): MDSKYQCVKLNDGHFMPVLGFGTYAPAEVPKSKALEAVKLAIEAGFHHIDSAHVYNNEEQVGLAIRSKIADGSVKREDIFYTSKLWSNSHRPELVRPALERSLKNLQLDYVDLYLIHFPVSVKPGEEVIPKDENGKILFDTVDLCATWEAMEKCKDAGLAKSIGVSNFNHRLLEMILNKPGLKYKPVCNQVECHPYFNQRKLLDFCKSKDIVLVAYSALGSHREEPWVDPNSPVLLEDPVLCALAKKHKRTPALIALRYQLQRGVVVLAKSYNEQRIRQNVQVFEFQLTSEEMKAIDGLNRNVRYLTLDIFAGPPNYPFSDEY
Kind of assay: Inhibition assay for recombinant AKR1C2. The conditions noted are these: for inhibition at 10 µM: pH 9, read-out: AKR1C2 Inhibition (%) 10 μM. Format: biochemical. The procedure, abridged:
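Rates are followed as NADH absorbance increase at 340 nm, with recombinant AKR1C2 (0.3 µM, added last) and 180 µM final 1-acenaphthenol. The mix is 2.3 mM NAD⁺, 0.09 M potassium phosphate pH 9.0, 0.005% Triton X-114 and 0.05% DMSO, plus test compound in DMSO. Duplicates, two independent experiments. IC50 is fitted from residual activity vs log concentration; inhibition mode, KM, KI and α are fitted from kinetics.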

In a further assay the target is T2, AKR1C1 (Homo sapiens, UniProt Q04828).
T2 sequence (Q04828 1-323): T1 sequence (P52895 1-323) with V38T, H47R, V54L, S87C, M151V, H170R, L172Q
Kind of assay: Inhibition assay for recombinant AKR1C1. Format: biochemical. To be noted: for inhibition at 10 µM: pH 9, read-out: AKR1C1 Inhibition (%) 10 μM. The procedure, abridged: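 Human recombinant AKR1C1 oxidising 1-acenaphthenol (90 µM final) with 2.3 mM NAD⁺, in 0.09 M potassium phosphate pH 9.0, 0.005% Triton X-114, 0.05% DMSO. Test compound is added in DMSO, and 0.1 µM enzyme starts the reaction. NADH rise at 340 nm gives initial velocities. Runs are in duplicate, two independent experiments. IC50 comes from residual activity vs log inhibitor; inhibition type, KM, KI and α come from kinetic fitting.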

Where [1] appears, read: pH 9, read-out: AKR1C2 Inhibition (%) 100 μM.
Where [2] appears, read: pH 9, read-out: AKR1C1 Inhibition (%) 100 μM.

Substitutions are numbered along the chain they refer to. Like-named read-outs stand apart in the source and are kept apart here.

As for `C[C@@]12CC[C@@H]3c4cc(I)c(O)c(Cl)c4CC[C@H]3[C@@H]1CCC2=O` [2_2I,4Cl, 4-chloro-3-hydroxy-2-iodo-13α-oestra-1,3,5(10)-trien-17-one], the IC50 worked out at 7100 nM on AKR1C2 and 800 nM on AKR1C1. The inhibition at 10 µM on AKR1C2 was 73%; at AKR1C1, 90%. Moreover, the inhibition at 100 µM at AKR1C2 (setting [1]) turned out to be 87.5%; on AKR1C1 (setting [2]), 99%.

For the compound `C[C@@]12CC[C@@H]3c4cc(Br)c(O)c(Cl)c4CC[C@H]3[C@@H]1CCC2=O` [2_2Br,4Cl, 2-bromo-4-chloro-3-hydroxy-13α-oestra-1,3,5(10)-trien-17-one], the IC50 on AKR1C2 was 3100 nM; on AKR1C1, 1700 nM. The inhibition at 10 µM on AKR1C2 and at AKR1C1 was 80% in each case. Besides, the inhibition at 100 µM stood at 99% on AKR1C2 (setting [1]) and 92.3% at AKR1C1 (setting [2]).

In the case of `C[C@@]12CC[C@@H]3c4cc(Br)c(O)c(I)c4CC[C@H]3[C@@H]1CCC2=O` [2_2Br,4I, 2-bromo-3-hydroxy-4-iodo-13α-oestra-1,3,5(10)-trien-17-one], the IC50 at AKR1C2 is 4400 nM; at AKR1C1, 7200 nM. In addition, the figures for the inhibition at 10 µM at AKR1C2 and on AKR1C1 were 75% and 67%, respectively. The inhibition at 100 µM on AKR1C2 (setting [1]) and on AKR1C1 (setting [2]) was 100% throughout.

As for `C[C@@]12CC[C@@H]3c4cc(Cl)c(O)c(I)c4CC[C@H]3[C@@H]1CCC2=O` [2_2Cl,4I, 2-chloro-3-hydroxy-4-iodo-13α-oestra-1,3,5(10)-trien-17-one], the IC50 on AKR1C2 was determined as 4600 nM. For the same compound, the inhibition at 10 µM on AKR1C2 was determined as 73%; at AKR1C1, 50%. Besides, the inhibition at 100 µM on AKR1C2 (setting [1]) stood at 89.2%; on AKR1C1 (setting [2]), 82.6%.

`C[C@@]12CC[C@@H]3c4cc(Cl)c(O)c(Br)c4CC[C@H]3[C@@H]1CCC2=O` [2_2Cl,4Br, 4-bromo-2-chloro-3-hydroxy-13α-oestra-1,3,5(10)-trien-17-one]: the inhibition at 10 µM is 65% on AKR1C2 and 80% at AKR1C1. Moreover, the inhibition at 100 µM at AKR1C2 (setting [1]) came to 91.9%; on AKR1C1 (setting [2]), 93.9%. Also, at AKR1C1, the IC50 was found to be 1900 nM.

Consider `C[C@@]12CC[C@@H]3c4cc(I)c(O)c(Br)c4CC[C@H]3[C@@H]1CCC2=O` [2_2I,4Br, 4-bromo-3-hydroxy-2-iodo-13α-oestra-1,3,5(10)-trien-17-one], for which the inhibition at 10 µM at AKR1C2 came out at 59.5%; at AKR1C1, 90.7%. Also, the inhibition at 100 µM on AKR1C2 (setting [1]) amounted to 74.7%; at AKR1C2 (read-out: Biological activity AKR1C2 (biological inhibition at 100 μM)) it was 74.7%; at AKR1C1 (setting [2]), 93.4%; at AKR1C1 (read-out: Biological activity AKR1C1 (biological inhibition at 100 μM)), 93.4%. In addition, the IC50 on AKR1C1 came to 700 nM. Moreover, the Ki at AKR1C1 was 570 nM. Besides, the “Type of inhibition of AKR1C1” value at AKR1C1 (kinetic studies) is reported as “mixed type of inhibition”.

By IC50 is commonly meant the point on the concentration scale where inhibition reaches its midpoint. One may read the inhibition as the percentage by which the read-out fell short of the control. The term Ki denotes the equilibrium dissociation constant of an inhibitor or competing ligand from its target.
